Assays:
[1] = Displacement of [3H]-DTG from sigma 2 receptor in rat liver membranes after 120 mins by scintillation counting analysis; type: cell membranes, Membrane
Method in brief: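 Rat liver homogenate (150 μg) incubated 120 min at room temperature with 3 nM [3H]-DTG in 50 mM Tris-HCl pH 8.0. Excess unlabeled (+)-pentazocine masked S1R, and high unlabeled DTG defined nonspecific binding. Compound at 10^-10 to 10^-5 M final, in duplicate. Filtered through PEI-presoaked filtermats and counted by scintillation. IC50 from nonlinear regression, converted to Ki by Cheng-Prusoff; mean ± SEM of three experiments.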

[2] = molecular target: Sigma non-opioid intracellular receptor 1 (Cavia porcellus, UniProt Q60492); test: Displacement of [3H]-(+)-pentazocine from sigma 1 receptor in guinea pig cerebral cortex membranes after 120 mins by scintillation counting analysis; parameters: species or system Membrane
Sigma non-opioid intracellular receptor 1, sequence (Q60492 whole entry): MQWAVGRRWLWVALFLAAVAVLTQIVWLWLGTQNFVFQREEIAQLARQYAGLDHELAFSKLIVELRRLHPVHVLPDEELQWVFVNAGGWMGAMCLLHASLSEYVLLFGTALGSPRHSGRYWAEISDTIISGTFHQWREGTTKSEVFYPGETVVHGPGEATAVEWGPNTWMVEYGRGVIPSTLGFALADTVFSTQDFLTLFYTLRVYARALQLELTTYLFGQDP

[3] = Selectivity ratio of Ki for sigma 2 receptor in rat liver membranes to Ki for sigma 1 receptor in guinea pig cerebral cortex membranes; type: cell membranes
Method in brief: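 Ratio computed as Ki at S2R (rat liver, [3H]-DTG with S1R masked by (+)-pentazocine) divided by Ki at S1R (guinea pig cortex, [3H](+)-pentazocine). Both Ki values come from Cheng-Prusoff conversion of IC50s from 120 min displacement assays, each the mean of three experiments.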

SMILES	Ki [1]	Ki [2]	Ratio Ki [3]
CC(CCN(C)C)c1ccccc1 (racemic)	> 1000 nM	427 nM	–
COc1cccc(C(C)CCN2CCC(Cc3ccccc3)CC2)c1 (racemic)	14 nM	2.9 nM	4.83
CC(CCN1CCOCC1)c1ccc2ccccc2c1 (racemic)	33 nM	5.4 nM	6.1
COc1ccc(C(C)CCN2CCOCC2)cc1 (racemic)	68 nM	76 nM	0.89
COc1cccc(C(C)CCN(C)C)c1 (stereo not given)	864 nM	239 nM	3.62
CC(CCN1CCC(Cc2ccccc2)CC1)c1ccc2ccccc2c1 (racemic)	144 nM	19 nM	7.6
CC(CCN1CCCCC1)c1ccccc1 (racemic)	56 nM	46 nM	1.22
CC(CCN1CCC(Cc2ccccc2)CC1)c1ccccc1 (racemic)	6.5 nM	–	3.1
CC(CCN(C)C)c1ccc2ccccc2c1 (racemic)	43.8 nM	–	22
COc1ccc(C(C)CCN2CCCCC2)cc1 (racemic)	58 nM	20 nM	2.9

Continued by falling Ki [1], values first:

Ki [1]	Ki [2]	Ratio Ki [3]	SMILES
255 nM	116 nM	2.2	COc1ccc(C(C)CCN(C)C)cc1 (racemic)
92 nM	137 nM	0.67	COc1cccc(C(C)CCN2CCOCC2)c1 (racemic)
71 nM	85 nM	1.2	CC(CCN1CCOCC1)c1ccccc1 (racemic)
50 nM	1.5 nM	33.3	CC(CCN1CCCCC1)c1ccc2ccccc2c1 (racemic)
35 nM	36 nM	0.97	COc1cccc(C(C)CCN2CCCCC2)c1 (racemic)
18 nM	3.5 nM	5.14	COc1ccc(C(C)CCN2CCC(Cc3ccccc3)CC2)cc1 (racemic)

Source: ChEMBL document CHEMBL3867483, “Gaining in pan-affinity towards sigma 1 and sigma 2 receptors. SAR studies on arylalkylamines” (Bioorg Med Chem, 2017)
